Compound activity: PubChem BioAssay, Broad Institute
IDH1 mut inh: blocks human IDH1 R132H reductase activity. O75874. diaphorase/resazurin fluorescence, 60 min. inhibition, % at 10 µM. 70,000 tested, 0.18% active. AID 624101; in the data active = inhibition above about 34%; inconclusive = no clear call, values can overlap the other calls; inactive = below about 11%;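 note: 0% = DMSO and 100% = no enzyme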
GASC1 inh: KDM4C (human) demethylase inhibition; inhibition, % at 12.5 µM; Q9H3R0; 96,000 tested, 0.15% active; GST-KDM4C 2-372, H3K9me3 peptide, LANCE TR-FRET;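 active = mean replicate inhibition above about 25%, with at least 55% of replicates also reaching it, limit read from the data, passing the limit was not always enough; inconclusive = only one of those two conditions met; inactive = neither condition met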
Target sequence (Q9H3R0 2-372 limits assumed): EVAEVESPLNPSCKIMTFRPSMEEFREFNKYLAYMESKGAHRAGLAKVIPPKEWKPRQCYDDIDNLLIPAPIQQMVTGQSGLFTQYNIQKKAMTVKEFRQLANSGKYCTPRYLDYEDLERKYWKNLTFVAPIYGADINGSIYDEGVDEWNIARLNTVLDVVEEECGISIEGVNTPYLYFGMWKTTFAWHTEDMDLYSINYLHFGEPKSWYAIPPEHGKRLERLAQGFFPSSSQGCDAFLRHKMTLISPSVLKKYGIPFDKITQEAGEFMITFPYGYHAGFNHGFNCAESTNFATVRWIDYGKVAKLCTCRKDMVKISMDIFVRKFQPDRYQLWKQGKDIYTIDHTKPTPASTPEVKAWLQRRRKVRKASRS
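System: N-terminal GST-fused human GASC-1 (KDM4C) fragment, residues 2-372 / Amount: 10 nM GST-KDM4C in enzyme reaction / Also added: H3K9me3 peptide with Fe(II)/2OG / Times: 30 min demethylation and 1 h detection at room temperature / Signal: LANCE TR-FRET / Read-out basis: Fall in 671/618 emission ratio as inhibition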
T cruzi growth-1: inhibitors of T. cruzi proliferation; T. cruzi beta-gal in NIH3T3, GalScreen luminescence, 90 h; inhibition, % at 8.34 µM; 77,000 tested, 5.9% active;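 active = mean inhibition above about 93%, with at least 55% of replicates each passing it, limit read from the data, passing the limit was not always enough; inconclusive = only one of those two conditions holds; inactive = neither condition holds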
Pf Dd2 growth: blocks growth of Plasmodium falciparum Dd2 parasites; P. falciparum Dd2 growth, SYBR Green, 72 h; stronger effect = lower value; activity change, % at 10 µM; AID 1159554; 94,000 tested, 2.3% active; in the data active = activity change below about -80%; inconclusive = no clear call, values can overlap the other calls
T cruzi growth-2: Trypanosoma cruzi proliferation inhibition. 5,600 tested, 72% active. T. cruzi beta-gal in NIH3T3, GalScreen luminescence, 90 h. shares compounds with T cruzi growth-1. inhibition, % at 8.35 µM;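 active = mean replicate inhibition above about 95% and at least 55% of replicates individually reaching it, limit read from the data; inconclusive = only one of the two criteria is met; inactive = neither criterion is met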
T cruzi growth-3: inhibitors of T. cruzi proliferation. inhibition, % at 2.09 µM. shares compounds with T cruzi growth-1. 5,600 tested, 21% active. T. cruzi beta-gal in NIH3T3, GalScreen luminescence, 90 h. AID 651740;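 active = mean inhibition above about 95%, with at least 55% of replicates also reaching it, limit read from the data; inconclusive = meets just one of the two conditions; inactive = meets neither condition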;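 note: plate controls were neutral control median for no effect and positive control median for full effect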
3T3 cytotox: NIH/3T3 (mouse) viability loss; shares compounds with T cruzi growth-1; NIH/3T3 viability, CellTiter-Glo ATP luminescence, 90 h; cytotoxicity (signal decrease), % at 8.35 µM; 5,600 tested, 14% active;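 active = mean signal decrease across replicates above about 35% based on untreated-well scatter, with enough replicates individually passing, limit read from the data; inconclusive = no rule stated though some were filed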;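 note: 0% = median of neutral control wells and 100% = median of positive control wells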
NIH3T3 tox 2: NIH/3T3 (mouse) viability loss. NIH/3T3 viability, CellTiter-Glo ATP luminescence, 90 h. inhibition, % at 24.9 µM. 5,600 tested, 56% active. shares compounds with T cruzi growth-1;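 active = mean loss of cell viability signal at or above a set limit, and enough replicates individually reaching it; inconclusive = meets only the mean limit or only the replicate share; inactive = meets neither condition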;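 note: 0% = median of neutral control wells and 100% = median of positive control wells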
Active calls of the source: *; ? = inconclusive; · = not tested or not shown. Only some compounds are listed: those with a hit (about 5.8% of all), similar ones and a draw of the others.

SMILES	IDH1 mut inh	GASC1 inh	T cruzi growth-1	Pf Dd2 growth	T cruzi growth-2	T cruzi growth-3	3T3 cytotox	NIH3T3 tox 2
COc1ccc(CN(C)C[C@@H]2OCCCC[C@@H](C)Oc3ccc(NC(=O)Nc4cccc5ccccc45)cc3C(=O)N([C@@H](C)CO)C[C@@H]2C)cc1	0	-1	94	-32	·	·	·	·
CCCC#Cc1ccc([C@H]2[C@@H](CO)N3CCCCN(S(=O)(=O)c4ccccc4C)C[C@@H]23)cc1	·	14	108*	-73	100*	94	3	-4
COc1ccc(C#Cc2ccc([C@H]3[C@@H](CO)N4CCCCN(C(=O)Nc5ccc(F)cc5)C[C@H]34)cc2)cc1	·	-3	88	-66	·	·	·	·
CCc1cnc(N2[C@H](CO)[C@H](c3ccc(C#CC(C)C)cc3)[C@@H]2C#N)s1	·	2	89	2	·	·	·	·
CCC(=O)N1CCCCN2[C@@H](CO)[C@H](c3ccc(-c4cccc(C(=O)N(C)C)c4)cc3)[C@@H]2C1	·	0	100*	30	96*	84	4	21
CC(C)NC(=O)Nc1cccc2c1O[C@H](CN(C)Cc1ccc(Oc3ccccc3)cc1)[C@@H](C)CN([C@H](C)CO)C2=O	-2	6	103*	-32	102*	62	-26	103*
C[C@@H]1CCCCO[C@@H](CN(C)CC2CCCCC2)[C@H](C)CN([C@@H](C)CO)C(=O)c2cc(NC(=O)NC3CCCCC3)ccc2O1	3	-2	99*	-56	109*	73	-5	106*
C[C@H](CO)N1C[C@H](C)[C@@H](CN(C)S(=O)(=O)c2ccccc2)OCCCC[C@H](C)Oc2ccc(NC(=O)Nc3ccc(F)cc3)cc2C1=O	1	-1	109*	-61	106*	59	-3	14
C[C@@H]1CCCCO[C@@H](CN(C)C(=O)C2CCCCC2)[C@@H](C)CN([C@H](C)CO)C(=O)c2cc(NC(=O)Cc3ccccc3)ccc2O1	-3	-1	58	-50	·	·	·	·
CC1(C)CC(n2c(NCCO)nc3c(c2=O)C2(CCCCC2)Cc2ccccc2-3)CCO1 (configuration not stated)	1	·	·	·	·	·	·	·
COc1ccc(S(=O)(=O)N(C)C[C@@H]2Oc3cc(-c4cccc(F)c4)ccc3S(=O)(=O)N([C@H](C)CO)C[C@H]2C)cc1	0	1	·	-76	·	·	·	·
Cc1noc(NS(=O)(=O)c2ccc(NC(=O)C3COc4ccccc4O3)cc2)c1C (configuration not stated)	0	·	·	·	·	·	·	·
c1cc(-c2nn[nH]n2)ccc1OCc1nn[nH]n1	0	·	·	·	·	·	·	·
C=CCNC(=O)[C@H]1[C@@H]2C(=O)O[C@@H](c3ccccc3)[C@@H](c3ccccc3)N2[C@@H](c2ccc(O)cc2)[C@]12C(=O)Nc1ccccc12	0	·	·	·	·	·	·	·
COc1cccc(-c2ccc([C@@H]3[C@H](CO)N4CCCCN(C(=O)NC(C)C)C[C@@H]34)cc2)c1	·	-1	102*	1	105*	51	-3	48*
C[C@H](CO)N1C[C@H](C)[C@H](CN(C)C(=O)C2CCCCC2)Oc2cc(C#CC3CC3)ccc2S1(=O)=O	·	-2	?	-40	106*	67	11	27
CN1c2ccc(-c3ccc(F)cc3)cc2[C@H]2[C@H](CCN2C(=O)C2CCOCC2)[C@H]1CO	·	1	88	26	·	·	·	·
COC(=O)c1ccc(NC(=O)CCn2nc(-c3ccc(Cl)cc3)c3ccccc3c2=O)cc1	0	·	·	·	·	·	·	·
C[C@@H]1CN([C@@H](C)CO)C(=O)Cc2cc(NS(=O)(=O)c3ccc(F)cc3)ccc2O[C@@H]1CN(C)Cc1ccccc1	·	1	94	-20	·	·	·	·
CO[C@H]1CN(C)C(=O)c2cc(NS(=O)(=O)c3cccc(F)c3)ccc2OC[C@H](C)N(Cc2cc(F)ccc2F)C[C@H]1C	-1	-1	115*	-24	108*	74	-18	105*
CNC[C@H]1OCCCC[C@H](C)Oc2ccc(NS(C)(=O)=O)cc2C(=O)N([C@@H](C)CO)C[C@@H]1C	5	-2	101*	2	-26	-5	-15	-25
C[C@]12CCC(=O)C=C1CC[C@@H]1C2[C@@H](O)C[C@@]2(C)C1CC[C@@H]2C(=O)CO (some centres not stated)	0	·	·	·	·	·	·	·
